According to ChEMBL document CHEMBL4229410, “Facile construction of fused benzimidazole-isoquinolinones that induce cell-cycle arrest and apoptosis in colorectal cancer cells” (Bioorg Med Chem, 2018):
Activity calls are given as the source filed them. The rule behind the calls is not given here.

Key:
Focal adhesion kinase 1 = Focal adhesion kinase 1 (Homo sapiens, UniProt Q05397); test: Inhibition of human FAK (D402 to R696 residues) expressed in bacterial expression system assessed as residual activity at 5 uM by KINOMEscan assay relative to control
[1] = target: Platelet-derived growth factor receptor alpha (Homo sapiens, UniProt P16234); test: Inhibition of human PDGFRA (V575 to D1002 residues) expressed in mammalian expression system assessed as residual activity at 5 uM by KINOMEscan assay relative to control
Homo sapiens = species: Homo sapiens; test: Inhibition of PI3K/AKT signaling pathway in human SW620 cells assessed as reduction in mTOR phosphorylation up to 75 uM after 48 hrs by Western blot analysis; type: cell-based
HT-29 [2] = test: Induction of apoptosis in human HT-29 cells assessed as necrotic cells at 50 uM after 48 hrs by Annexin-V-FITC/propidium iodide staining based flow cytometry (reference value: 1.6%); type: functional
[3] = target: Serine/threonine-protein kinase ULK2 (Homo sapiens) (UniProt Q8IYT8); test: Inhibition of human ULK2 (M1 to S301 residues) expressed in mammalian expression system assessed as residual activity at 5 uM by KINOMEscan assay relative to control
Sequence of Serine/threonine-protein kinase ULK2 (Homo sapiens) (Q8IYT8 whole entry, the tested form may be a part): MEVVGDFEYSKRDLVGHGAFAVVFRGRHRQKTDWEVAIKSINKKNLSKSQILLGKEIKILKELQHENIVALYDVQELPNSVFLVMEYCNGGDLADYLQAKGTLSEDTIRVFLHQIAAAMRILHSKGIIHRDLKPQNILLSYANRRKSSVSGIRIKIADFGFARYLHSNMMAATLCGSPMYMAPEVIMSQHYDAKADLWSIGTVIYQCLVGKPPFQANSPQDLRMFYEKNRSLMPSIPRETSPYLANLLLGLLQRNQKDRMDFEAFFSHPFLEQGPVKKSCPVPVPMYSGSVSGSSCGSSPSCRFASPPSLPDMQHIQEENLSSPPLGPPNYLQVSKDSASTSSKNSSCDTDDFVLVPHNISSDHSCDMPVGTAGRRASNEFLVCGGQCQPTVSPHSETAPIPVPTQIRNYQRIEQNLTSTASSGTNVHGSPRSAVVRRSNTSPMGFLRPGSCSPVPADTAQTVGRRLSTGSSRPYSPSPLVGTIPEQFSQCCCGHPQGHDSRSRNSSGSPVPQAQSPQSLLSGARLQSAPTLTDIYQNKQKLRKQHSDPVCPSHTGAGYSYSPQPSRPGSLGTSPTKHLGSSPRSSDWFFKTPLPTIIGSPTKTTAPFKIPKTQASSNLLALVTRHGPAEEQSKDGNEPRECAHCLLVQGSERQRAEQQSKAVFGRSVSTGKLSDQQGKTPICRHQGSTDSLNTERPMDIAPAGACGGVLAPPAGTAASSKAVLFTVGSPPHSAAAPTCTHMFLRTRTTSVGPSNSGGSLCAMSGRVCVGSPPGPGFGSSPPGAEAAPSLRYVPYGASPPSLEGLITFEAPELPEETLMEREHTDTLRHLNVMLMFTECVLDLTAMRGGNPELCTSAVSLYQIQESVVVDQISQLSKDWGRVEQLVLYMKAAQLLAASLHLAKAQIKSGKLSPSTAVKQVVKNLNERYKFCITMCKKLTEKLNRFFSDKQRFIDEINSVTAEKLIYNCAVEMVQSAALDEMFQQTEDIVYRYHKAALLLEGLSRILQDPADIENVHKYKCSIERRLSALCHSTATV

[4] = target: Aurora kinase A (Homo sapiens) (UniProt O14965); test: Inhibition of human AURKA (E122 to K401 residues) expressed in mammalian expression system assessed as residual activity at 5 uM by KINOMEscan assay relative to control
Sequence of Aurora kinase A (Homo sapiens) (O14965 whole entry, the tested form may be a part): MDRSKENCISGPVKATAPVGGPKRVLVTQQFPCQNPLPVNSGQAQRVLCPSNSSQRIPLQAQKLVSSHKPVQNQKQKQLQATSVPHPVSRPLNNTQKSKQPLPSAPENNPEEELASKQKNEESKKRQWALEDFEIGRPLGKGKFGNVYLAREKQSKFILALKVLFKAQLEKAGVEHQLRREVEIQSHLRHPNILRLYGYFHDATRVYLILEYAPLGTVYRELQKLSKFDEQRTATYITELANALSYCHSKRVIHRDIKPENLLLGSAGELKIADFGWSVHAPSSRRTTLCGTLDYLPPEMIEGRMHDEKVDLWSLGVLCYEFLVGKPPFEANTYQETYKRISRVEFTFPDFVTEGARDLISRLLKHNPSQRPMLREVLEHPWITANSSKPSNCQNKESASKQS

Ephrin type-A receptor 2 = Ephrin type-A receptor 2 (Homo sapiens, UniProt P29317); test: Binding affinity to human EPHA2 (T593 to V891 residues) expressed in bacterial expression system by KINOMEscan assay
SW-620 [5] = test: Induction of apoptosis in human SW620 cells assessed as late apoptotic cells at 75 uM after 48 hrs by Annexin-V-FITC/propidium iodide staining based flow cytometry (reference value: 1.2%); type: functional
SW-620 [6] = test: Increase in PTEN expression in human SW620 cells after 48 hrs by Western blot analysis; type: functional, cell-based
Procedure, shortened: (§1)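 HT29 or SW620 cells were treated at 0, 25, 50 and 75 μM for 48 h and lysed in RIPA with protease and phosphatase inhibitors. Protein was quantified by BCA. 50 μg lysate was run on 8–15% SDS-PAGE and transferred to PVDF. Blocking was 5% BSA/TBST for 2 h; primary antibodies were applied overnight at 4 °C, then HRP secondary 1 h at room temperature.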

HT-29 [7] = test: Effect on total 4EBP1 expression in human HT-29 cells up to 75 uM after 48 hrs by Western blot analysis; type: ADME, cell-based; conditions: ht-29, 48 h; procedure, shortened: as §1
[8] = target: ALK tyrosine kinase receptor (Homo sapiens, UniProt Q9UM73); test: Inhibition of human ALK (I1088 to E1409 residues) expressed in mammalian expression system assessed as residual activity at 5 uM by KINOMEscan assay relative to control
[9] = target: Phosphatidylinositol 4,5-bisphosphate 3-kinase catalytic subunit alpha isoform (Homo sapiens, UniProt P42336); test: Inhibition of human PIK3CA (R108 to N1068 residues) expressed in mammalian expression system assessed as residual activity at 5 uM by KINOMEscan assay relative to control
Sequence of Phosphatidylinositol 4,5-bisphosphate 3-kinase catalytic subunit alpha isoform (P42336 whole entry, the tested form may be a part, canonical isoform): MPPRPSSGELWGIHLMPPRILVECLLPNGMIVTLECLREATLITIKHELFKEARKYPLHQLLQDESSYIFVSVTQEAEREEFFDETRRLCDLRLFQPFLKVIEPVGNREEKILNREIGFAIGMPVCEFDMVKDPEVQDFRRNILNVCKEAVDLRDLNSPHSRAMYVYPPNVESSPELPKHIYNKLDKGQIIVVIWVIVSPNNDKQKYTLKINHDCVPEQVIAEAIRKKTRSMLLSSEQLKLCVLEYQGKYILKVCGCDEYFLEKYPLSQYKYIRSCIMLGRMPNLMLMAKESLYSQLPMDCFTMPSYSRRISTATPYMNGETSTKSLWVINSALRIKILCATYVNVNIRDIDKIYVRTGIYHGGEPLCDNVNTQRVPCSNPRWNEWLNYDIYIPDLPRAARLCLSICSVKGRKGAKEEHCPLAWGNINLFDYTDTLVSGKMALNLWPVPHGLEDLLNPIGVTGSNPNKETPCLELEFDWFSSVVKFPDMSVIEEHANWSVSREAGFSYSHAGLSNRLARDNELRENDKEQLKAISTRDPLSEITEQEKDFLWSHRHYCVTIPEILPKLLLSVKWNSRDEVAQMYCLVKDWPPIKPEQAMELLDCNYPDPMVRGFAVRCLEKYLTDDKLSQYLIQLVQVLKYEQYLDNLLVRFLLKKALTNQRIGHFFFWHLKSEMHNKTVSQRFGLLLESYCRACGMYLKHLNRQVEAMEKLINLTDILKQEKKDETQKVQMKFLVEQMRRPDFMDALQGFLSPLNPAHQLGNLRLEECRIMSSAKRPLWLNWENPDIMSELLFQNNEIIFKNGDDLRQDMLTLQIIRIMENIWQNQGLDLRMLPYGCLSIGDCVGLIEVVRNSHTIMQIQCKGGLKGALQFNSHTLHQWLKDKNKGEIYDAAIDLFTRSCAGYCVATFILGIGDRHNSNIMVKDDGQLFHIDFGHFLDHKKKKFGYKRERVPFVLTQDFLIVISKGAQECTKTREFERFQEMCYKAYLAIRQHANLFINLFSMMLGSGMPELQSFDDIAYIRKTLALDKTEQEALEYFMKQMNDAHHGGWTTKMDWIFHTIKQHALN

[10] = target: Dual specificity mitogen-activated protein kinase kinase 1 (Homo sapiens, UniProt Q02750); test: Inhibition of full length human MEK1 (M1 to V393 residues) expressed in mammalian expression system assessed as residual activity at 5 uM by KINOMEscan assay relative to control
SRSF protein kinase 3 = SRSF protein kinase 3 (Homo sapiens, UniProt Q9UPE1); test: Binding affinity to human SRPK3 (P41 to P567 residues) expressed in bacterial expression system by KINOMEscan assay
[11] = target: Cyclin-dependent kinase 9 (Homo sapiens, UniProt P50750); test: Binding affinity to full length human CDK9 (M1 to F372 residues) expressed in bacterial expression system by KINOMEscan assay
[12] = target: Tyrosine-protein kinase JAK2 (Homo sapiens, UniProt O60674); test: Inhibition of human JAK2 JH1 catalytic domain (A829 to G1132 residues) expressed in mammalian expression system assessed as residual activity at 5 uM by KINOMEscan assay relative to control
Sequence of Tyrosine-protein kinase JAK2 (O60674 whole entry, the tested form may be a part): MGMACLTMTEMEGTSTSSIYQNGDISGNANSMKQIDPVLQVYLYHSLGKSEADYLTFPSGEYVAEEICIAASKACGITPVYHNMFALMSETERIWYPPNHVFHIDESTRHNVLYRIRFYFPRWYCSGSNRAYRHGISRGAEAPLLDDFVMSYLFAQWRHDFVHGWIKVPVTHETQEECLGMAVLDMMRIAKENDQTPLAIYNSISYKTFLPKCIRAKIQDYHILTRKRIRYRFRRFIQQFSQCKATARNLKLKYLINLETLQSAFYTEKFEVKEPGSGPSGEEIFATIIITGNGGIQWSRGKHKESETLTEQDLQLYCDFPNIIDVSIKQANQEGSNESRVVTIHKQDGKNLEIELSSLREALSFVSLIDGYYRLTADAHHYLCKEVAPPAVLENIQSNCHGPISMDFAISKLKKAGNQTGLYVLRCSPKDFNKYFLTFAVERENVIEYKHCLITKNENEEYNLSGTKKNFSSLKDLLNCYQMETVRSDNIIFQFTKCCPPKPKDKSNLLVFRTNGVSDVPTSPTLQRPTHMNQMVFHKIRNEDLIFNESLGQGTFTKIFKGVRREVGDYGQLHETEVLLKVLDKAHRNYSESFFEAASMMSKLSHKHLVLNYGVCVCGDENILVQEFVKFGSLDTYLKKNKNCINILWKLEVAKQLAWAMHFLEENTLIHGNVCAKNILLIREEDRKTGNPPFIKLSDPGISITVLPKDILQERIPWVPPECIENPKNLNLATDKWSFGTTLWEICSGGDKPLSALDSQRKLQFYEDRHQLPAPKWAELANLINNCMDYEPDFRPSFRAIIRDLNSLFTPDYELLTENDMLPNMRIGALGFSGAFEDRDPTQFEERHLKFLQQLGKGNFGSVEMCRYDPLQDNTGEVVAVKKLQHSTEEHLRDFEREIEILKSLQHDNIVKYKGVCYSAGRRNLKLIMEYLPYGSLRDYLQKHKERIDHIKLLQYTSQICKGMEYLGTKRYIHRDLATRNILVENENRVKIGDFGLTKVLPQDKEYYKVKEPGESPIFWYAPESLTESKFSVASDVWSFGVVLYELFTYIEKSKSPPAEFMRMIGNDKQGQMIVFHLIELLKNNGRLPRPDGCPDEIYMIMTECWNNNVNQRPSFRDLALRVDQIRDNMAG

HT-29 [13] = test: Cell cycle arrest in human HT-29 cells assessed as accumulation at G2-phase at 75 uM after 48 hrs by propidium iodide staining based flow cytometry (reference value: 15.45%); type: functional
[14] = target: Dual specificity mitogen-activated protein kinase kinase 2 (Homo sapiens, UniProt P36507); test: Inhibition of full length human MEK2 (M1 to V400 residues) expressed in mammalian expression system assessed as residual activity at 5 uM by KINOMEscan assay relative to control
Sequence of Dual specificity mitogen-activated protein kinase kinase 2 (P36507 whole entry, the tested form may be a part, canonical isoform): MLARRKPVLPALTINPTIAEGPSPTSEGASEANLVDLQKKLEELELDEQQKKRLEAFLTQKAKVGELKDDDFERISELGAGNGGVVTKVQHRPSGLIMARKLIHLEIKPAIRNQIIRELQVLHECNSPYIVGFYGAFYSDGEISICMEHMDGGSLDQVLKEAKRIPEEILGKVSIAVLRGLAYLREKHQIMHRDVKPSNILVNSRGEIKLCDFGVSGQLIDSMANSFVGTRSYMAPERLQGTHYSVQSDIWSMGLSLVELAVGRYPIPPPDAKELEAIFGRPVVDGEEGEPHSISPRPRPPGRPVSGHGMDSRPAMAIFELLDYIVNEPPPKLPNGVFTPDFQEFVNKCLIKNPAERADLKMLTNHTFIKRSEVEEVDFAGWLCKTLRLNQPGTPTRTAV

[15] = target: Casein kinase I isoform delta (Homo sapiens, UniProt P48730); test: Binding affinity to full length human CSNK1D (M1 to K409 residues) expressed in bacterial expression system by KINOMEscan assay
Sequence of Casein kinase I isoform delta (P48730 whole entry, the tested form may be a part, canonical isoform): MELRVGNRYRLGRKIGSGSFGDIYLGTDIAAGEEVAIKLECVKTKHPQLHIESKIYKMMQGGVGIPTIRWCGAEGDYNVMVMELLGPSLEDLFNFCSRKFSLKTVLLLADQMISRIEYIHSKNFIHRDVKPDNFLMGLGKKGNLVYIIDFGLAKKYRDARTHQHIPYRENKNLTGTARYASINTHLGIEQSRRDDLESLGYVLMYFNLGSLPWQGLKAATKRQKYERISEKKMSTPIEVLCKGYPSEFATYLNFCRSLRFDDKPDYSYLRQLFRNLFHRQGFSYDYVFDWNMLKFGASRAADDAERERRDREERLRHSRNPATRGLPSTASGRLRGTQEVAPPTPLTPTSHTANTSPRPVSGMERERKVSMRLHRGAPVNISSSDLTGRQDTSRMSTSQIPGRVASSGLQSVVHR

SW-620 [16] = test: Upregulation of p53 expression in human SW620 cells after 48 hrs by Western blot analysis; type: functional, cell-based
SW-620 [17] = test: Cell cycle arrest in human SW620 cells assessed as accumulation at G2-phase at 50 uM after 48 hrs by propidium iodide staining based flow cytometry (reference value: 14.08%); type: functional
SW-620 [18] = test: Cell cycle arrest in human SW620 cells assessed as accumulation at G1-phase at 50 uM after 48 hrs by propidium iodide staining based flow cytometry (reference value: 40.56%); type: functional
[19] = target: RAC-beta serine/threonine-protein kinase (Homo sapiens, UniProt P31751); test: Binding affinity to human AKT2 expressed in bacterial expression system by KINOMEscan assay
Sequence of RAC-beta serine/threonine-protein kinase (P31751 whole entry, the tested form may be a part): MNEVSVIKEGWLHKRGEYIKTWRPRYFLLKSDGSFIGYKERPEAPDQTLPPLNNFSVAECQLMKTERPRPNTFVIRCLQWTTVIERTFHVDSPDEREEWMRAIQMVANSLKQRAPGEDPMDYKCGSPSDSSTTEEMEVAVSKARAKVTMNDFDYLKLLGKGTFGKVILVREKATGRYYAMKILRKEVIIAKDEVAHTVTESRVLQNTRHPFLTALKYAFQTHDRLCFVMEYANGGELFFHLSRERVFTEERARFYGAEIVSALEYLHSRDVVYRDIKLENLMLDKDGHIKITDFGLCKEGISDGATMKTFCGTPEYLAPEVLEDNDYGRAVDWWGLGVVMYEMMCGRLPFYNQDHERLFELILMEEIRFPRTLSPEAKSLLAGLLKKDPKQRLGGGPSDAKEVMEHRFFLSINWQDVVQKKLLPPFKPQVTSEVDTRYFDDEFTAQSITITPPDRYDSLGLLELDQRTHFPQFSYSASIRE

[20] = target: Receptor tyrosine-protein kinase erbB-4 (Homo sapiens, UniProt Q15303); test: Inhibition of human ERBB4 (L690 to K994 residues) expressed in bacterial expression system assessed as residual activity at 5 uM by KINOMEscan assay relative to control
[21] = target: NUAK family SNF1-like kinase 2 (Homo sapiens) (UniProt Q9H093); test: Inhibition of human SNARK (P22 to A333 residues) expressed in mammalian expression system assessed as residual activity at 5 uM by KINOMEscan assay relative to control
[22] = target: Mast/stem cell growth factor receptor Kit (Homo sapiens, UniProt P10721); test: Binding affinity to human KIT (I571 to D952 residues) expressed in bacterial expression system by KINOMEscan assay
[23] = target: Cyclin-dependent kinase 7 (Homo sapiens, UniProt P50613); test: Inhibition of full length human CDK7 (M1 to L344 residues) expressed in mammalian expression system assessed as residual activity at 5 uM by KINOMEscan assay relative to control
[24] = target: Glycogen synthase kinase-3 beta (Homo sapiens, UniProt P49841); test: Inhibition of full length human GSK3B (M1 to T433 residues) expressed in mammalian expression system assessed as residual activity at 5 uM by KINOMEscan assay relative to control
HT-29 [25] = test: Induction of apoptosis in human HT-29 cells after 48 hrs by Annexin-V-FITC/propidium iodide staining based flow cytometry; type: functional, cell-based

In the case of `CC(C)CN(C(=O)c1cccnc1)c1c2ccccc2c(=O)n2c1[nH]c1ccccc12`, the Activity (Focal adhesion kinase 1) is reported as 100%, the Activity [1] is reported as 100% and the inhibition (Homo sapiens) is reported as “Active”. For the same compound, the Activity (HT-29 [2]) was 4.4%, the Activity [3] was 87% and the Activity [4] was 100%. The Kd (Ephrin type-A receptor 2) was no less than 5 µM, the Activity (SW-620 [5]) was 19.6% and the Activity (SW-620 [6]) was “Dose-dependent effect”. The Activity (HT-29 [7]) was “Non-Toxic”, the Activity [8] was 65% and the Activity [9] was 100%. For the same compound, the Activity [10] was 91%, the Kd (SRSF protein kinase 3) was no less than 5 µM and the Kd [11] was no less than 5 µM. It also gave an Activity [12] of 88%, an Activity (HT-29 [13]) of 21.78% and an Activity [14] of 82%. The Kd [15] was no less than 5 µM, the Activity (SW-620 [16]) was “Dose-dependent effect” and the Activity (SW-620 [17]) was 21.52%. It also gave an Activity (SW-620 [18]) of 46.19%, a Kd [19] of no less than 5 µM and an Activity [20] of 98%. For the same compound, the Activity [21] was 100%, the Kd [22] was no less than 5 µM and the Activity [23] was 100%. For the same compound, the Activity [24] was 100% and the Activity (HT-29 [25]) was “Dose-dependent effect”.
